Measurements of several laboratories.
Protocols differ between the studies behind these lines.
Target: Protein kinase C eta type (PRKCH, Homo sapiens, UniProt P24723)

SMILES | assay | setting | remaining binding [%]
c1cnn2ncc(-c3ccnc(N4CCC45COC5)n3)c2c1 | binding | 1 µM | 88
CC(=O)Nc1c(C(C)=O)c(=O)n(C)c2nc(-c3ccc(Cl)cc3Cl)c(-c3ccc(Cl)cc3)cc12 | cell-free assay, competition with immobilised ligand | 1 µM | 100
O=C(Nc1c[nH]nc1C(=O)NC1CCNCC1)c1cc(F)cc(F)c1 | binding, competition with immobilised ligand | 1 µM | 73
FC(F)(F)Oc1cccc(-c2cnc3ccc(-c4ccncc4)nn23)c1 | cell-free assay, competition with immobilised ligand | 5 µM | 91
Nc1ncc2c(n1)-c1c([nH]c3ccc(C#CC4CC4)cc13)CCCC2 | binding, competition with immobilised ligand | 1 µM | 100
O=C(c1ccc(Nc2ncc(Cl)c(-c3ccc(Cl)s3)n2)cc1)N1CCC(N2CCCC2)CC1 | binding, competition with immobilised ligand | 1 µM | 46
CC1CCCN1c1nccc(-c2cnn3ncccc23)n1 (stereo not shown) | binding | 1 µM | 100
COc1cnc(Nc2cccc(S(N)(=O)=O)c2)nc1N1CCN(c2ccccc2)CC1 | binding, competition with immobilised ligand | 1 µM | 100
N[C@H]1CCN(c2nccc(-c3cnn4ncccc34)n2)C1 | binding | 1 µM | 88
COc1cc(-c2cn(C3CCc4c(F)cccc4N(CC(F)(F)F)C3=O)nn2)ccc1-n1cnc(C)c1 (stereo not shown) | cell-free assay, competition with immobilised ligand | 1 µM | 100
O=C(NCCCN1CCOCC1)c1ccc(Nc2ncc(Cl)c(-c3ccc(Cl)s3)n2)cc1 | binding, competition with immobilised ligand | 1 µM | 100
O=C(Nc1cnc(Oc2ccc(F)cc2)nc1)N1CCc2ncccc2[C@@H]1c1ccc(F)cc1 | cell-free assay, competition with immobilised ligand | 1 µM | 76
COc1cnc(Nc2cccc(S(N)(=O)=O)c2)nc1N1CCN(c2ccccc2)C(=O)C1 | binding, competition with immobilised ligand | 1 µM | 95
COc1ccc2c(c1)O[C@@H](c1ccc(OC)c(OC)c1)C[C@H]2NC(=O)C1(c2ccc3c(c2)OC(F)(F)O3)CC1 | cell-free assay, competition with immobilised ligand | 1 µM | 96
CCN1CCN(Cc2ccc(C(=O)Nc3ccc(C)c(Oc4ccc5c(c4)CC(=O)N5)c3)cc2C(F)(F)F)CC1 | binding, competition with immobilised ligand | 1 µM | 100
O=C(NCCCN1CCOCC1)c1ccc(Nc2nccc(-c3cc4ccccc4s3)n2)cc1 | binding, competition with immobilised ligand | 1 µM | 84
CN(C)c1nccc(-c2cnc3ncccn23)n1 | binding | 1 µM | 100
CN(C)CC#Cc1ccc(OCCCc2sc(N3CCc4cccc(C(=O)Nc5nc6ccccc6s5)c4C3)nc2C(=O)O)c(F)c1 | cell-free assay, competition with immobilised ligand | 1 µM | 74
C[C@H]1CCN(c2nccc(-c3cnn4ncccc34)n2)C1 | binding | 1 µM | 93
CCCOc1ccc([C@@H]2[C@@H](C(=O)O)[C@H](c3ccc4c(c3)OCO4)CN2CC(=O)Nc2c(CC)cccc2CC)cc1 | cell-free assay, competition with immobilised ligand | 1 µM | 100
Cc1cnn2ncc(-c3ccnc(N(C)C)n3)c2c1 | binding | 1 µM | 100
C[C@@H]1CN(c2cc(-c3n[nH]c4ccc(OC5(C)CC5)cc34)ncn2)C[C@H](C)O1 | cell-free assay, competition with immobilised ligand | 0.1 µM | 92
